Assay results of several laboratories.
CDK4: Cyclin-dependent kinase 4 (CDK4, Homo sapiens, UniProt P11802)
CDK4 with cyclin D3: Cyclin-dependent kinase 4, with cyclin D3 (CDK4, Homo sapiens, UniProt P11802)
CDK4 with cyclin D1: Cyclin-dependent kinase 4, with cyclin D1 (CDK4, Homo sapiens, UniProt P11802)

Cc1cc(O)c(-c2ccc([C@@H](C)CN(C)C)cc2)c2c1[nH]c(=O)c1sccc12 — inhibition (CDK4; enzyme activity, inhibitor; 0.1 µM): 4.95%
C[C@]1(O)CCCN(c2nc(Nc3ccc(S(=O)(=O)N[C@H]4CC[C@H](CN5CCN(c6ccc(C7CCC(=O)NC7=O)cc6F)CC5)CC4)cc3F)ncc2C(F)(F)F)C1 (stereo partly drawn) — remaining binding (CDK4 with cyclin D3; binding, competition with immobilised ligand; 1 µM): 96%
CCCCC(=O)Nc1ccc(-c2ccc3ncn(CCC)c(=O)c3c2)cn1 — remaining binding (CDK4 with cyclin D1; binding, competition with immobilised ligand; 0.5 µM): 100%
CO[C@@H]1[C@H](N(C)C(=O)c2ccccc2)C[C@H]2O[C@]1(C)n1c3ccccc3c3c4c(c5c6ccccc6n2c5c31)C(=O)NC4 — inhibition (CDK4 with cyclin D1; enzyme activity, inhibitor; 1 µM): 4%
C1=C/COCc2cc(ccc2OCCN2CCCC2)Nc2nccc(n2)-c2cccc(c2)COC/1 — remaining binding (CDK4 with cyclin D3; binding; 0.1 µM): 25%
CC#CC(=O)N1CCC[C@H]1c1nc(-c2ccc(C(=O)Nc3ccccn3)cc2)c2c(N)nccn12 — inhibition (CDK4; enzyme activity, inhibitor; 1 µM): 0%
CC(C)S(=O)(=O)c1ccc2nccc(Nc3ccc4sc(C5CCCC5)nc4c3)c2c1 — activity vs control (CDK4 with cyclin D3; enzyme activity, inhibitor; 1 µM): 102%
C[C@]1(O)CCCN(c2nc(Nc3ccc(S(=O)(=O)N[C@H]4CC[C@H](CN5CCN(c6ccc(C7CCC(=O)NC7=O)cc6F)CC5)CC4)cc3Cl)ncc2C(F)(F)F)C1 (stereo partly drawn) — remaining binding (CDK4; binding, competition with immobilised ligand; 1 µM): 93%
CN1CCN(C(=O)c2ccc(NC(=O)Nc3ccc(N(C)c4ccnc(Nc5ccc(CS(C)(=O)=O)cc5)n4)cc3)cc2)CC1 — remaining binding (CDK4 with cyclin D3; binding; 1 µM): 89%
CNS(=O)(=O)c1ccc(Nc2ncc(C(F)(F)F)c(N3CCC[C@](C)(O)C3)n2)c(C)c1 — remaining binding (CDK4; binding, competition with immobilised ligand; 1 µM): 71%
COc1ccc2[nH]c3c4[nH]c5ccc(OC)cc5c4c4c(c3c2c1)C(=O)NC4=O — remaining binding (CDK4 with cyclin D3; binding; 1 µM): 74%
C=CC(=O)N1CCC([C@@H]2CCNc3c(C(N)=O)c(-c4ccc(Oc5ccccc5)cc4)nn32)CC1 — inhibition (CDK4 with cyclin D1; enzyme activity, inhibitor; 1 µM): 0%
